# Assay results gathered from unrelated publications.
# Target: Inhibitor of nuclear factor kappa-B kinase subunit beta (IKBKB, Homo sapiens, UniProt O14920)
# Residues used in one study (O14920 1-756): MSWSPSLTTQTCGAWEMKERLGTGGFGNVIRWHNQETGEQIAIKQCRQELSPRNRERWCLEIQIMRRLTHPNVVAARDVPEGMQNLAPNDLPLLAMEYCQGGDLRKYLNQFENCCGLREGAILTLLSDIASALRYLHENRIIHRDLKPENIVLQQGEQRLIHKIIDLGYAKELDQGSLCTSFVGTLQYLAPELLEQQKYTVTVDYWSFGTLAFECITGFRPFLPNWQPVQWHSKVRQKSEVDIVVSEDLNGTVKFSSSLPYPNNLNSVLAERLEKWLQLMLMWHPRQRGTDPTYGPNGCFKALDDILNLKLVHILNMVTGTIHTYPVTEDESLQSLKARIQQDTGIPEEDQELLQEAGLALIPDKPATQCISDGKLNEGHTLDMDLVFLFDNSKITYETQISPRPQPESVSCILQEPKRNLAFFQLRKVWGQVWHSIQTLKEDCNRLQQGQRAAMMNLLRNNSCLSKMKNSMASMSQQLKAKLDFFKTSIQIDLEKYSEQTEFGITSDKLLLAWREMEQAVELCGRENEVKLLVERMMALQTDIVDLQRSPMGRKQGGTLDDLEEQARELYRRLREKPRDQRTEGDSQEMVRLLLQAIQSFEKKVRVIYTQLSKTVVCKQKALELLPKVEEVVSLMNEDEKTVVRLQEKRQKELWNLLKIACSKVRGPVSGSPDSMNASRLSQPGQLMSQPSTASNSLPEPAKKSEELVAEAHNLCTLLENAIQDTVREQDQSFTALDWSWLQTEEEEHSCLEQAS
SMILES,observed,method,tested at,remaining binding [%]
c1cnn2ncc(-c3ccnc(N4CCC45COC5)n3)c2c1,binding,competition with immobilised ligand,1 µM,40
CCCOc1ccc([C@H]2[C@H](C(=O)O)[C@@H](c3ccc4c(c3)OCO4)CN2CC(=O)Nc2c(CC)cccc2CC)cc1,cell-free assay,competition with immobilised ligand,1 µM,77
FC(F)(F)Oc1cccc(-c2cnc3ccc(-c4ccncc4)nn23)c1,cell-free assay,competition with immobilised ligand,5 µM,56
O=C(O)c1cc(-c2ccc(C3CCNCC3)cc2)c2ccc(-c3ccc(C(F)(F)F)cc3)cc2c1,cell-free assay,competition with immobilised ligand,1 µM,100
O=C(c1ccc(Nc2nccc(-c3cc4ccccc4s3)n2)cc1)N1CCC(N2CCCC2)CC1,binding,competition with immobilised ligand,1 µM,0.1
Cc1cnn2ncc(-c3ccnc(N(C)C)n3)c2c1,binding,competition with immobilised ligand,1 µM,53
C[C@@H](c1ccc(-n2cnc3c(N)ncnc32)cc1)N1CCc2nn(C)c(Cc3ccccc3)c2C1=O,binding,competition with immobilised ligand,0.1 µM,68
C[C@H]1CCN(c2nccc(-c3cnn4ncccc34)n2)C1,binding,competition with immobilised ligand,1 µM,64
O=C(Nc1c[nH]nc1C(=O)NC1CCNCC1)c1cc(F)cc(F)c1,binding,competition with immobilised ligand,1 µM,100
Nc1ncc2c(n1)-c1c([nH]c3ccc(C#CC4CC4)cc13)CCCC2,binding,competition with immobilised ligand,1 µM,100
CN1CCN(c2cnc3c(C4CCN(C(=O)c5ccc(OC(F)(F)F)cc5N)CC4)ncnc3c2)CC1,cell-free assay,competition with immobilised ligand,1 µM,100
CNC(=O)[C@@H]1CC[C@@H](n2c(-c3ccc4cnccc4c3)nc3ccc(C(=O)NCc4cccc(C(N)=O)c4)cc32)C1,binding,competition with immobilised ligand,1 µM,100
C[C@@H]1CN(c2ccc3ncc(-c4ccc5[nH]nc(C6CC6)c5c4)n3n2)C[C@H](C)O1,binding,competition with immobilised ligand,0.5 µM,89
CNCc1ccccc1-c1csc([C@H](C)Nc2nc(C)nc3cc(OC)c(OC)cc23)c1,cell-free assay,competition with immobilised ligand,1 µM,83
CN(C)c1ncc(F)c(-c2cnn3ncccc23)n1,binding,competition with immobilised ligand,1 µM,80
C=CC(=O)N1CCC(C(=O)NCC(=O)N2CCN(c3nc(-c4cnc(N)nc4C(F)F)nc(N4CCOCC4)n3)CC2)CC1,binding,competition with immobilised ligand,1 µM,73
N[C@@H]1CCN(c2nccc(-c3cnn4ncccc34)n2)C1,binding,competition with immobilised ligand,1 µM,100
c1cncc(-c2cccc(Nc3nccc(NC4CCCCC4)n3)c2)c1,binding,competition with immobilised ligand,10 µM,89
C[C@@]1(Cc2ccc(C#N)cc2)C(=O)N(c2cc(Cl)cc(Cl)c2)c2ncc(C(=O)NC3(c4nc(C5CCC5)no4)CC3)n21,cell-free assay,competition with immobilised ligand,1 µM,100
O=C(NCCCN1CCOCC1)c1ccc(Nc2ncc(Cl)c(-c3ccc(Cl)s3)n2)cc1,binding,competition with immobilised ligand,1 µM,23
CN(C)c1nccc(-c2cnc3ncccn23)n1,binding,competition with immobilised ligand,1 µM,67
Cc1c(NC(=O)c2cc(C(N)=O)nc3cc(F)ccc23)c(C(F)(F)F)nn1Cc1ccc(C(C)(C)C)cc1,cell-free assay,competition with immobilised ligand,1 µM,100
CN(c1nccc(-c2cnn3ncccc23)n1)C1CC1,binding,,1 µM,100
CCOC(=O)c1cc2cc(-c3cc(C(=O)NCc4ccc(C(=O)O)cc4)nn3C)ccc2[nH]1,cell-free assay,competition with immobilised ligand,0.1 µM,100
O=C(c1ccc(Nc2ncc(Cl)c(-c3ccc(Cl)s3)n2)cc1)N1CCC(N2CCCC2)CC1,binding,competition with immobilised ligand,1 µM,0.6
